# Test results from ChEMBL document CHEMBL3351603, “Design of a hydrogen peroxide-activatable agent that specifically targets cancer cells” (Bioorg Med Chem, 2014).
# Assays:
# [1] = Selectivity ratio of IC50 for human primary CD34+ blood stem cells to IC50 for human MA9.3 cells; conditions: primary CD34+ blood stem cells versus MA9.3 cells, read-out: Ratio IC50
# [2] = Cytotoxicity against human MA9.3 cells after 48 hrs by MTT assay; type: functional, cell-based
# In short: (§1)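 Cells seeded at 4 × 10^4/well and held overnight at 37°C. Exposed 48 h to freshly dissolved compound. Cells were then pelleted, the medium replaced with fresh medium holding MTT (5 mg/mL stock), and incubated 4 h. Formazan dissolved in DMSO and read at 575 nm. IC50 from a four-parameter sigmoid fit. Triplicates, assay run twice. MA9.3RAS (MLL-AF9 + NrasG12D-transformed CD34+ cells) grown in IMDM with 20% bovine calf serum. Cord-blood CD34+ cells grown in the same medium plus SCF, IL-3, IL-6, Flt-3L and TPO.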
# [3] = Decrease in KEAP1 protein expression in human MA9.3 cells at 20 uM after 24 hrs relative to control
# Homo sapiens = species on record: Homo sapiens; assay: Decrease in ROS level in human MA9.3 cells at 20 uM DCF fluorescence assay; type: functional, cell-based; conditions: TDE = time-dependent effect
# In short: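 Actively growing MA9.3RAS cells suspended in 1× HBSS at 4×10^5 cells/ml. DCF-DA added to 10 μM final, with HBSS alone as blank. Compound added in HBSS to 20 μM final. Plate held at 37°C and fluorescence (ex 485/em 535 nm) read every 15 min for 1 h, with light exposure limited. Mean ± SD of six replicates, unpaired t-test.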
# [4] = Cytotoxicity against human CD34-positive blood stem/progenitor cells after 48 hrs by MTT assay; type: cell-based; in short: as §1
# [5] = Decrease in ROS level in human MA9.3 cells assessed as fluorescence intensity at 20 uM DCF fluorescence assay (reference value: 1.06 +/- 0.13 no_unit); type: functional
SMILES,selectivity ratio [1],IC50 [2] [µM],further results
C=C1C(=O)O[C@@H]2[C@H]3O[C@]3(C)CC/C=C(\C)CC[C@@H]12,2.1,3,–
O=C(CSc1ccccc1)Nc1cc(O)ccc1O,–,5,–
CN(CC(=O)Nc1ccccc1O)c1ccccc1,–,> 100,–
CCCN(C)CC(=O)Nc1cc(O)ccc1O,–,18,–
CN(CC(=O)Nc1cccc(O)c1)c1ccccc1,–,> 100,–
O=C(CNc1ccccc1)Nc1cc(O)ccc1O,–,13,–
O=C(COc1ccccc1)Nc1cc(O)ccc1O,–,3,–
CC(=O)Nc1cc(O)ccc1O,–,35,–
COc1cc(/C=C/C(=O)N2CCC=CC2=O)cc(OC)c1OC [PIPLARTINE],3.7,2,–
COc1ccc(OC)c(NC(=O)CN(C)c2ccccc2)c1,–,> 100,–
NC1=CC(=O)C=CC1=O,–,16,–
CN(CC(=O)Nc1cc(O)ccc1O)C1CCCCC1,3.8,9,–
O=C(CO)Nc1cc(O)ccc1O,–,12,–
O=C(CNC1CCCCC1)Nc1cc(O)ccc1O,11.5,2,Ratio [3]: 0.65; Activity (Homo sapiens): tde; Activity [4]: Non-toxic; Flu intensity [5]: 4.31
CN(CC(=O)Nc1cc(O)ccc1O)c1ccccc1,2,6,–
CN(CC(=O)NC1=CC(=O)C=CC1=O)c1ccccc1,–,21,–
